The subject of one test is NIH3T3. Kind of test: Cytotoxicity against mouse NIH/3T3 cells after 48 hrs by MTT assay. The class given is functional, cell-based. To be noted: NIH3T3, 48 h. In outline: (§1)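 Cells seeded at 1.0 × 10^4 to 3.5 × 10^4 per well and incubated 24 h at 37 °C under 5% CO2. Exposed to a range of compound concentrations for 48 h, washed, then given MTT for 2 h and lysed. Absorbance read at 560 nm 45 min after lysis; IC50 from probit analysis. Cycloheximide as positive control.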

In test [1] the test system is AGS. Kind of test: Induction of apoptosis in human AGS cells assessed as early apoptosis level at 15 ug/mL after 48 hrs by Annexin V-FITC apoptosis assay. The class given is functional. In outline: (§2)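 Cells plated at 40 × 10^4 per well, grown 24 h at 37 C in 5% CO2, then exposed to compound at 15 μg/mL for the stated time. Harvested by rapid trypsinisation, pelleted, resuspended in binding buffer (0.1 M Hepes/NaOH, 1.4 M NaCl, 25 mM CaCl2). Stained with FITC-annexin V and PI for 15 min, dark, room temperature. Flow cytometry within 1 h; early apoptosis scored as AV+/PI−. Untreated cells as negative control, cycloheximide 150 μg/mL as positive control.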

A further test deals with MDA-MB-231. The experiment in a line: Cytotoxicity against human MDA-MB-231 cells after 48 hrs by MTT assay. The format is functional, cell-based. The settings on record: MDA-MB-231, 48 h. An outline of the steps: as §1
Background: Tetrazolium assays rely on reduction of a dye to a coloured formazan, in cell work by metabolically active cells.

The next test deals with MCF7. Kind of test: Cytotoxicity against human MCF7 cells after 48 hrs by MTT assay. The format is functional, cell-based. To be noted: MCF7, 48 h. An outline of the steps:
as §1

For test [2], the system named is AGS. Kind of test: Cytotoxicity against human AGS cells after 48 hrs by MTT assay. The format is functional, cell-based. In outline:
as §1

The test system of another test is HT-29. The experiment in a line: Cytotoxicity against human HT-29 cells after 48 hrs by MTT assay. The class given is functional, cell-based. The settings on record: HT-29, 48 h. In outline:
as §1

For test [3], the system named is AGS. Kind of test: Induction of apoptosis in human AGS cells assessed as early apoptosis level at 15 ug/mL after 24 hrs by Annexin V-FITC apoptosis assay. The format is functional. An outline of the steps: as §2
Test [4] deals with AGS. Kind of test: Induction of apoptosis in human AGS cells assessed as early apoptosis level at 150 ug/mL after 48 hrs by Annexin V-FITC apoptosis assay. The class given is functional, cell-based. In outline:
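AGS cells seeded at 40 × 10^4 per well and incubated 24 h at 37 °C under 5% CO2. Treated 24 and 48 h with test compound at 15 μg/mL, or cycloheximide at 150 μg/mL as positive control; untreated cells as negative control. Trypsinized, pelleted, then resuspended in binding buffer (0.1 M Hepes/NaOH, 1.4 M NaCl, 25 mM CaCl2). Stained with FITC-annexin V plus PI for 15 min, dark, room temperature. Flow cytometry within 1 h; early apoptosis counted as AV+/PI−.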

Activity calls are given as the source filed them. No cut-off for these calls is given here.

`Cc1cc2c(c(C)c1CCOS(=O)(=O)O)C(=O)[C@@H](C)[C@@H]2O`: the 50% inhibitory concentration (IC50) in the test on NIH3T3 is 46.8 µM; in the test on MDA-MB-231, above 100 µM; with MCF7 it was 64.4 µM; in the test on AGS [2], 23.9 µM; with HT-29 it was 68.8 µM. Further, the Activity with AGS [1] came to 25.2%; in the test on AGS [3], 6.8%.
For the compound `C[C@@H]1C[C@@H]([C@H](O)CC2CC(=O)NC(=O)C2)C(=O)[C@@H](C)C1` [CYCLOHEXIMIDE], the IC50 in the test with NIH3T3 was 1.1 µM; with MDA-MB-231, 1.2 µM; in the test with MCF7 it was above 100 µM; in the test on AGS [2], 3.6 µM; with HT-29 it was 12.8 µM. In addition, the result in the test with AGS [4] was Active.

In general, IC50 refers to the concentration that gives 50% inhibition. The low end stands for higher potency, the high end for lower potency.
